Experiments:
D(4) dopamine receptor = target: T1, D(4) dopamine receptor (Rattus norvegicus, UniProt P30729); experiment: Displacement of [3H]N-methylspiperone from rat dopamine D4 receptor by PDSP assay
T1 sequence (P30729 whole entry): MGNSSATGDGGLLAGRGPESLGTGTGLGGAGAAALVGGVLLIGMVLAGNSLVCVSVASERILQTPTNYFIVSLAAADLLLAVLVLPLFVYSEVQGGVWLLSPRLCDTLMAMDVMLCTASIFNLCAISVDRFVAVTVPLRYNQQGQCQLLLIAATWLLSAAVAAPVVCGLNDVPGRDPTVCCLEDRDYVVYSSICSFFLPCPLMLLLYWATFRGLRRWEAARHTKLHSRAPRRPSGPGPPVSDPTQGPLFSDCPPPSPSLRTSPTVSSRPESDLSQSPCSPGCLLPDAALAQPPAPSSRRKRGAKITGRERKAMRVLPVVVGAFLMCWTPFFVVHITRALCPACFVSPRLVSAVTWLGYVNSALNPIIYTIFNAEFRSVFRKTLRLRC

D(1A) dopamine receptor = D(1A) dopamine receptor (Homo sapiens, UniProt P21728); experiment: Displacement of [3H]SCH23390 from human dopamine D1 receptor by PDSP assay; conditions: for inhibition: concentration not given here
D(2) dopamine receptor = D(2) dopamine receptor (Homo sapiens, UniProt P14416); experiment: Displacement of [3H]N-methylspiperone from human dopamine D2 receptor by PDSP assay
D(3) dopamine receptor = D(3) dopamine receptor (Homo sapiens, UniProt P35462); experiment: Displacement of [3H]N-methylspiperone from human dopamine D3 receptor by PDSP assay
D(1B) dopamine receptor = D(1B) dopamine receptor (Homo sapiens, UniProt P21918); experiment: Displacement of [3H]SCH23390 from human dopamine D5 receptor by PDSP assay; design: concentration or dose not given beside the values; conditions: for inhibition: concentration not given here
[1] = Selectivity ratio of Ki for human dopamine D2 receptor to Ki for rat dopamine D4 receptor
[2] = Selectivity ratio of Ki for human dopamine D3 receptor to Ki for rat dopamine D4 receptor
[3] = target: 5-hydroxytryptamine receptor 2A (Rattus norvegicus, UniProt P14842); experiment: Displacement of [3H]ketanserin from rat 5-HT2A receptor by PDSP assay
Outline: (§1)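 Ki values were determined by the NIMH Psychoactive Drug Screening Program using radioligand displacement. Compounds first went through a primary assay.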

[4] = target: T2, 5-hydroxytryptamine receptor 2C (Rattus norvegicus, UniProt P08909); experiment: Displacement of [3H]mesulergine from rat 5-HT2C receptor by PDSP assay; outline: as §1
T2 sequence (P08909 whole entry): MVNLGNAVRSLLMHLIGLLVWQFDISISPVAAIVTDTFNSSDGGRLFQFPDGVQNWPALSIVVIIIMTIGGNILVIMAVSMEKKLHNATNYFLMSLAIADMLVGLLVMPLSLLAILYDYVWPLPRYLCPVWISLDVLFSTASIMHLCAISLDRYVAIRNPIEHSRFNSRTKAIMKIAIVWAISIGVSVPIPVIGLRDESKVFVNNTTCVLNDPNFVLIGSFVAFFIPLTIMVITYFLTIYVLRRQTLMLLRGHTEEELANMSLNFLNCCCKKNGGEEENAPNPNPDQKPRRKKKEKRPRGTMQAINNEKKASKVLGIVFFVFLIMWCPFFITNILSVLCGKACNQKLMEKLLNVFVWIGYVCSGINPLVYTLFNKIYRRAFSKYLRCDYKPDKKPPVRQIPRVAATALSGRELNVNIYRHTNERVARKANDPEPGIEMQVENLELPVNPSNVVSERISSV

[5] = target: 5-hydroxytryptamine receptor 7 (Homo sapiens, UniProt P34969); experiment: Displacement of [3H]LSD from human 5-HT7 receptor by PDSP assay
[6] = target: Sigma non-opioid intracellular receptor 1 (Homo sapiens, UniProt Q99720); experiment: Binding affinity to sigma-1 receptor (unknown origin) by PDSP assay
[7] = Binding affinity to sigma-2 receptor (unknown origin) by PDSP assay; design: species or system Homo sapiens

Chain of D(3) dopamine receptor (P35462 whole entry): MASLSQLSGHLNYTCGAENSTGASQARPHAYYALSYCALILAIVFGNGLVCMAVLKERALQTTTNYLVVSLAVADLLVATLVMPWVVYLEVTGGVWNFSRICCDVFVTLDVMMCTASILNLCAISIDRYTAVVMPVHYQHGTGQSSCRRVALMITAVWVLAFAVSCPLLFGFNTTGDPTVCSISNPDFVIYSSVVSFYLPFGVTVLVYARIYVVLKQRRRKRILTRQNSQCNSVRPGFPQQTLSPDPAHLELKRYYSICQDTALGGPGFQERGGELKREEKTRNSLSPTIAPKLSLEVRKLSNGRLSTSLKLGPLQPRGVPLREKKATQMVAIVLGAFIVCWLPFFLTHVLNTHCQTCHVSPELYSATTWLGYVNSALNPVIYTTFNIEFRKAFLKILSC
Chain of D(1A) dopamine receptor (P21728 whole entry): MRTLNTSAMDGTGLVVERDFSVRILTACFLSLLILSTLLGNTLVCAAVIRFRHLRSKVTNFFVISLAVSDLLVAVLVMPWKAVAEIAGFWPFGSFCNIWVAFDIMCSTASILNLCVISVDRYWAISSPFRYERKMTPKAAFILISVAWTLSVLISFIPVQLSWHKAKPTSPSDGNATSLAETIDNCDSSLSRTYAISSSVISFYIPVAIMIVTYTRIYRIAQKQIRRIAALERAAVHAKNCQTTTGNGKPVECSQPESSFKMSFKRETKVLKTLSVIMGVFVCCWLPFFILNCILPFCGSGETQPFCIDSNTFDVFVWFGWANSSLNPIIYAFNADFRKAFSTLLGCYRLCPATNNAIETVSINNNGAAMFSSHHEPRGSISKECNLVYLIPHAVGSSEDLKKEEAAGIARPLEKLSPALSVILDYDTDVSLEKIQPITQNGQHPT
Chain of D(2) dopamine receptor (P14416 whole entry): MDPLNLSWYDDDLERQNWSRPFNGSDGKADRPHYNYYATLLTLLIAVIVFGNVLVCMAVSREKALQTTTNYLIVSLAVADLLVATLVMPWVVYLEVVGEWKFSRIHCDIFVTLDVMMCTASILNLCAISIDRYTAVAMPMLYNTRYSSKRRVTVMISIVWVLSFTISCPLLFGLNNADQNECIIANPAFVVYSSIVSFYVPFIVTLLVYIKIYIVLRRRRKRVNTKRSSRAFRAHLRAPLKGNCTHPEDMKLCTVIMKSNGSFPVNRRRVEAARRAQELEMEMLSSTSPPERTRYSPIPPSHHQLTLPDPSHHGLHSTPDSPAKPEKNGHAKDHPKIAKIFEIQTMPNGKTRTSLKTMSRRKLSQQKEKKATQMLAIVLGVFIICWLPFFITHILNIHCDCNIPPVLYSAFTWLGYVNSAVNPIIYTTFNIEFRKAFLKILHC
Chain of D(1B) dopamine receptor (P21918 whole entry): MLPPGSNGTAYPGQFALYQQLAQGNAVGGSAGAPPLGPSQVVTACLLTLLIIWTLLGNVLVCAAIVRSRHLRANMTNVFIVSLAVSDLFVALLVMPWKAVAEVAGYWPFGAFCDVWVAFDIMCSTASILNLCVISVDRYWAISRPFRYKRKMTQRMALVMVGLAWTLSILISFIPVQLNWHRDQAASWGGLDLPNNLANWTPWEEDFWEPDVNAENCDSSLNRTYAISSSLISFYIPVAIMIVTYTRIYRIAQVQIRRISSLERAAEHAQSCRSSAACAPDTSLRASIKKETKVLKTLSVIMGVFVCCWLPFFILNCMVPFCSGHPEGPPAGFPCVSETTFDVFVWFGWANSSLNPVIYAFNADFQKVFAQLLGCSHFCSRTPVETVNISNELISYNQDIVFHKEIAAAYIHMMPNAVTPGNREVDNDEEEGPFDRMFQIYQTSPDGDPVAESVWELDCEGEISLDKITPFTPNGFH
Chain of 5-hydroxytryptamine receptor 7 (P34969 whole entry): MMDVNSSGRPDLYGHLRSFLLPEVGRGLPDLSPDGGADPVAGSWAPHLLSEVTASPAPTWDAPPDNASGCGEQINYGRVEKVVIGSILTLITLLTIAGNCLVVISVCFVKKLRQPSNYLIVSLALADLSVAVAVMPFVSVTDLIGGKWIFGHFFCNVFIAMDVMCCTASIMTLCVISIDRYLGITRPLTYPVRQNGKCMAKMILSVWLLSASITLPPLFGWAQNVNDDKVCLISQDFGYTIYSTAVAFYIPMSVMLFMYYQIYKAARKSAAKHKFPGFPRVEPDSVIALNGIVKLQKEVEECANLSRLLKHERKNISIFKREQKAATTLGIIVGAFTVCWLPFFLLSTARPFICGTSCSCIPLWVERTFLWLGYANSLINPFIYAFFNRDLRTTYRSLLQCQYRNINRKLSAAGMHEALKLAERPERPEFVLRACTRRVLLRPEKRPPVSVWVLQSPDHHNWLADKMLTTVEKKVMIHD
Chain of Sigma non-opioid intracellular receptor 1 (Q99720 whole entry): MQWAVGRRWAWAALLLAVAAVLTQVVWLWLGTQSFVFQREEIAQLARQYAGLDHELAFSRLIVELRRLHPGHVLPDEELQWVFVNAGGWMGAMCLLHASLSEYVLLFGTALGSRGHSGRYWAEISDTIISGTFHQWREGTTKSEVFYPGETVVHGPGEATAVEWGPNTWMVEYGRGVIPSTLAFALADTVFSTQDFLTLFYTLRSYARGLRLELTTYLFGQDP
Chain of 5-hydroxytryptamine receptor 2A (P14842 whole entry): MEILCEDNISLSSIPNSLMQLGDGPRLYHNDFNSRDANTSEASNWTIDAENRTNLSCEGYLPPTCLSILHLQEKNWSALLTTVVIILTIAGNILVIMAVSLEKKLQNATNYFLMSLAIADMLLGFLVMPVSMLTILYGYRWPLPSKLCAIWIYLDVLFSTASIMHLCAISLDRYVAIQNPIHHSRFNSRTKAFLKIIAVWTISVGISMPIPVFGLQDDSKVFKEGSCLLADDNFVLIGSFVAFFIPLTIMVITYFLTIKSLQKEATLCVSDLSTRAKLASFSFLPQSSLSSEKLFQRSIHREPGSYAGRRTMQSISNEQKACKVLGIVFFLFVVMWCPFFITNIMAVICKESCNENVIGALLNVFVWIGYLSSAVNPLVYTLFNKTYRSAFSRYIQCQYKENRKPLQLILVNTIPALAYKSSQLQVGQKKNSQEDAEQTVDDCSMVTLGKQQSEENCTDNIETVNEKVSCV

| SMILES | Ki (D(4) dopamine receptor; read-out: Ki) [nM] | Ki (D(1A) dopamine receptor; read-out: Ki) [nM] | Ki (D(2) dopamine receptor) [nM] | Ki (D(3) dopamine receptor; read-out: Ki) [nM] | Ratio Ki [1] | Ratio Ki [2] | Ki (D(1B) dopamine receptor) [nM] | inhibition (D(1B) dopamine receptor) [%] | other results |
| --- | --- | --- | --- | --- | --- | --- | --- | --- | --- |
| Clc1ccc(N2CCN(CCCc3cc4ccccc4o3)CC2)cc1 | 78.9 | 1410 | 1980 | 2290 | 25.1 | 29 | – | < 50 | – |
| c1cnc(N2CCN(CCCc3nc4ccccc4s3)CC2)nc1 | 3.9 | – | – | – | – | – | – | – | Ki [3]: 283 nM; Ki [4]: 280 nM; Ki [5]: 342 nM; Ki [6]: 350 nM; Ki [7]: 162 nM; pKi [7]: 6.79 |
| Cc1ccc(N2CCN(CCCCc3ccc(F)cc3)CC2)nc1 | – | 521 | – | – | – | – | 3260 | – | – |
| Clc1ccc(N2CCN(CCc3cc4ccccc4o3)CC2)cc1 | – | – | – | – | – | – | – | < 50 | inhibition (D(1A) dopamine receptor): < 50% |
| Clc1ccc(N2CCN(CCCc3nc4ccccc4o3)CC2)cc1 | 145 | 1170 | 3960 | 180 | 27.3 | 1.5 | > 10000 | – | – |
| Clc1ccc(N2CCN(CCCOc3ccccc3)CC2)cc1 | – | – | – | – | 79.8 | 130 | – | – | Ki (D(3) dopamine receptor; read-out: pKi (converted)): 794 nM; Ki (D(4) dopamine receptor; read-out: pKi (converted)): 5.5 nM |
| Clc1ccc(N2CCN(CCc3nc4ccccc4o3)CC2)cc1 | 1410 | – | – | 850 | – | 0.6 | – | < 50 | inhibition (D(1A) dopamine receptor): < 50% |
| Fc1ccc2c(c1)CC(CCN1CCN(c3ccc(Cl)cc3)CC1)C2 (centres undefined) | 13 | 837 | 1420 | 2770 | – | – | – | < 50 | – |
| Fc1ccc(CCCCN2CCN(c3ccc(Cl)cc3)CC2)cc1 | – | 589 | – | – | 36.4 | 33.5 | 1760 | – | – |
| FC(F)(F)c1ccc(OCCCN2CCN(c3ccccn3)CC2)cc1 | 12 | 2340 | 1090 | 355 | 91 | 29.6 | > 10000 | – | – |
| Fc1ccc(CCCCN2CCN(c3ccccn3)CC2)cc1 | – | – | – | – | – | – | 1450 | – | – |
| Clc1ccc(N2CCN(CCCCc3nc4ccccc4o3)CC2)cc1 | 30.6 | – | – | 33 | – | 1.1 | – | < 50 | inhibition (D(1A) dopamine receptor): < 50% |
| Fc1ccc(CCCCN2CCN(c3ncccn3)CC2)cc1 | – | 134 | – | – | – | – | 3810 | – | – |
| Clc1ccc(N2CCN(CCCCc3nc4ccccc4s3)CC2)cc1 | – | 1900 | – | 31 | 54.8 | 7.8 | – | – | – |
| Clc1ccc(N2CCCN(CCCc3cc4ccccc4o3)CC2)cc1 | 185 | 274 | 2510 | 1460 | 13.5 | 7.9 | 1520 | – | – |

Further lines, with some results ahead:

| Ki (D(4) dopamine receptor; read-out: Ki) [nM] | Ki (D(1A) dopamine receptor; read-out: Ki) [nM] | Ki (D(2) dopamine receptor) [nM] | Ki (D(3) dopamine receptor; read-out: Ki) [nM] | Ratio Ki [1] | Ratio Ki [2] | Ki (D(1B) dopamine receptor) [nM] | SMILES | inhibition (D(1B) dopamine receptor) [%] | other results |
| --- | --- | --- | --- | --- | --- | --- | --- | --- | --- |
| 17.5 | – | – | – | – | – | – | O=C(CCCN1CCN(c2ccc(Cl)cc2)CC1)c1ccc(F)cc1 | – | – |
| – | 265 | – | – | 32.1 | 28.1 | 3220 | Fc1ccc(SCCCN2CCN(c3ccccn3)CC2)cc1 | – | – |
| 13 | – | 635 | 1340 | 48.8 | 103 | – | [O-][S+](CCCN1CCN(c2ccc(Cl)cc2)CC1)c1ccc(F)cc1 (centres undefined) | < 50 | inhibition (D(1A) dopamine receptor): < 50% |
| – | 1270 | – | 214 | 74.9 | 6.9 | > 10000 | Clc1ccc(N2CCN(CCCc3nc4ccccc4s3)CC2)cc1 | – | – |
| – | 495 | – | – | 20.1 | 3.2 | 1370 | Fc1ccc(SCCCN2CCN(c3ncccn3)CC2)cc1 | – | – |
| 0.84 | – | – | – | – | – | – | c1cnc(N2CCN(CCCCc3nc4ccccc4s3)CC2)nc1 | – | – |
| 2400 | – | – | – | > 4.2 | 0.3 | – | Clc1ccc(N2C[C@H]3C[C@@H]2CN3CCCc2cc3ccccc3o2)cc1 | < 50 | inhibition (D(1A) dopamine receptor): < 50% |
| – | 259 | – | – | 151 | 185 | – | Fc1ccc(OCCCN2CCN(c3ncccn3)CC2)cc1 | < 50 | – |
| – | 260 | 1050 | 187 | 951 | 170 | 2580 | Cc1ccc(N2CCN(CCCOc3ccc(F)cc3)CC2)nc1 | – | – |
| – | 135 | – | – | – | – | 2680 | Fc1ccc(OCCCN2CCN(c3ccc(Cl)cc3)CC2)cc1 | – | – |
| – | 52 | – | – | 24.3 | 48.5 | 2810 | Fc1ccc(SCCCN2CCN(c3ccc(Cl)cc3)CC2)cc1 | – | – |
| 240 | 7940 | 3110 | 119 | 13 | 0.5 | > 10000 | Clc1ccc(N2CCN(CCCCCc3nc4ccccc4o3)CC2)cc1 | – | – |
| – | 126 | – | – | 4.3 | 73.3 | 867 | Fc1ccc(OCCCN2CCC(c3ccc(Cl)cc3)CC2)cc1 | – | – |
| 36 | 1700 | > 10000 | 4530 | – | 126 | – | O=C1c2ccccc2CC1CCN1CCN(c2ccc(Cl)cc2)CC1 (centres undefined) | < 50 | Ki (D(1A) dopamine receptor; read-out: pKi (converted)): 389 nM |
| 20 | 222 | 1110 | 170 | 55.3 | 8.5 | 2160 | Cc1ccc(N2CCN(CCCSc3ccc(F)cc3)CC2)nc1 | – | – |
| 6.1 | 641 | 1540 | 2480 | 253 | 406 | – | O=C1c2ccc(F)cc2CC1CCN1CCN(c2ccc(Cl)cc2)CC1 (centres undefined) | < 50 | – |

Reference: ChEMBL document CHEMBL3286287, “Identification of a new selective dopamine D4 receptor ligand” (Bioorg Med Chem, 2014)
